Measured values: ChEMBL document CHEMBL3351702, “Design, synthesis and characterization of fluoro substituted novel pyrazolylpyrazolines scaffold and their pharmacological screening” (Eur J Med Chem, 2014)
In brackets after ≈: the same amount, converted by molar mass.

How the values were obtained:
[1] = test system: Clostridium tetani; assay: Antimicrobial activity against Clostridium tetani MTCC 449 assessed as absence of visible growth after 24 to 48 hrs by broth micro dilution method; type: functional
[2] = test system: Bacillus subtilis; assay: Antimicrobial activity against Bacillus subtilis MTCC 441 assessed as absence of visible growth after 24 to 48 hrs by broth micro dilution method; type: functional
[3] = test system: Mycobacterium tuberculosis; assay: Antituberculosis activity against Mycobacterium tuberculosis H37Rv assessed as inhibition of colony formation at 250 ug/ml after 4 weeks of incubation; type: functional; settings: 672 h
[4] = test system: Salmonella typhi; assay: Antimicrobial activity against Salmonella typhi MTCC 98 assessed as absence of visible growth after 24 to 48 hrs by broth micro dilution method; type: functional, Salmonella enterica subsp. enterica serovar Typhi; settings: Salmonella enterica
[5] = test system: Plasmodium falciparum; assay: Antimalarial activity against chloroquine ane quinine-sensitive ring stage of Plasmodium falciparum assessed as inhibition of parasite growth after 48 hrs; type: functional, organism-based
Outline: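 P. falciparum field strain from a Surat hospital, cultured by a modified Trager–Jensen method and synchronized with 5% D-sorbitol at ring stage. Rings at 1–2% parasitaemia and 2.5% haematocrit in hypoxanthine-free RPMI-1640 with 10% human plasma. Exposed to 7 concentrations, diluted from DMSO stocks, for one 48 h cycle at 37 °C. Growth inhibition % measured; IC50 by interpolation; duplicate runs, mean reported.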

[6] = test system: Aspergillus fumigatus; assay: Antimicrobial activity against Aspergillus fumigatus MTCC 3008 assessed as absence of visible growth after 24 to 48 hrs by broth micro dilution method; type: functional
Outline: (§1)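 Fungal broth microdilution following NCCLS, in Sabouraud dextrose broth, with compounds diluted from DMSO and inoculum adjusted to 10⁸ CFU/mL by turbidity. Growth read at 24 and 48 h. MIC is the highest dilution preventing turbidity after spot subculture. Griseofulvin and nystatin were the references.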

[7] = test system: Streptococcus pneumoniae; assay: Antimicrobial activity against Streptococcus pneumoniae MTCC 1936 assessed as absence of visible growth after 24 to 48 hrs by broth micro dilution method; type: functional
[8] = test system: Escherichia coli; assay: Antimicrobial activity against Escherichia coli MTCC 443 assessed as absence of visible growth after 24 to 48 hrs by broth micro dilution method; type: functional
[9] = test system: Vibrio cholerae; assay: Antimicrobial activity against Vibrio cholerae MTCC 3906 assessed as absence of visible growth after 24 to 48 hrs by broth micro dilution method; type: functional
[10] = test system: Candida albicans; assay: Antimicrobial activity against Candida albicans MTCC 227 assessed as absence of visible growth after 24 to 48 hrs by broth micro dilution method; type: functional; outline: as §1

| Compound | MIC [1] [µg/mL] | MIC [2] [µg/mL] | inhibition at 250 µg/mL [3] [%] | MIC [4] [µg/mL] | IC50 [5] [µg/mL] | MIC [6] [µg/mL] | MIC [7] [µg/mL] | MIC [8] [µg/mL] | MIC [9] [µg/mL] | MIC [10] [µg/mL] |
| --- | --- | --- | --- | --- | --- | --- | --- | --- | --- | --- |
| COc1ccc(N2N=C(c3ccc(F)cc3)CC2c2c(C)nn(-c3ccccc3)c2Oc2ccc(F)cc2)cc1 (stereo not drawn) | 200 (≈ 373 µM) | 62.5 (≈ 116 µM) | 74 | 500 (≈ 932 µM) | 0.25 (≈ 0.466 µM) | 250 (≈ 466 µM) | 125 (≈ 233 µM) | 500 (≈ 932 µM) | 100 (≈ 186 µM) | 500 (≈ 932 µM) |
| Cc1nn(-c2ccccc2)c(Oc2ccc(F)cc2)c1C1CC(c2ccc(F)cc2)=NN1c1ccc(Br)cc1 (stereo not drawn) | 125 (≈ 214 µM) | 500 (≈ 854 µM) | 96 | 200 (≈ 342 µM) | 0.025 (≈ 0.0427 µM) | > 1000 | 500 (≈ 854 µM) | 200 (≈ 342 µM) | 500 (≈ 854 µM) | 500 (≈ 854 µM) |
| COc1ccc(N2N=C(c3ccc(F)cc3)CC2c2c(C)nn(-c3ccccc3)c2Oc2ccccc2F)cc1 (stereo not drawn) | 500 (≈ 932 µM) | 100 (≈ 186 µM) | 22 | 500 (≈ 932 µM) | 0.65 (≈ 1.21 µM) | 250 (≈ 466 µM) | 500 (≈ 932 µM) | 500 (≈ 932 µM) | 500 (≈ 932 µM) | 500 (≈ 932 µM) |
| COC1=CC(=O)C[C@@H](C)[C@]12Oc1c(Cl)c(OC)cc(OC)c1C2=O [GRISEOFULVIN] |  |  |  |  |  | 100 (≈ 283 µM) |  |  |  | 500 (≈ 1420 µM) |
| CO[C@H]1/C=C/O[C@@]2(C)Oc3c(C)c(O)c4c(O)c(c(/C=N/N5CCN(C)CC5)c(O)c4c3C2=O)NC(=O)/C(C)=C\C=C\[C@H](C)[C@H](O)[C@@H](C)[C@@H](O)[C@@H](C)[C@H](OC(C)=O)[C@@H]1C [RIFAMPIN] |  |  | 98 |  |  |  |  |  |  |  |
| CC1(C)S[C@@H]2[C@H](NC(=O)[C@H](N)c3ccccc3)C(=O)N2[C@H]1C(=O)O [AMPICILLIN] | 250 (≈ 715 µM) | 250 (≈ 715 µM) |  | 100 (≈ 286 µM) |  |  | 100 (≈ 286 µM) | 100 (≈ 286 µM) | 100 (≈ 286 µM) |  |
| O=C(O)c1cn(C2CC2)c2cc(N3CCNCC3)c(F)cc2c1=O [CIPROFLOXACIN] |  |  |  | 25 (≈ 75.4 µM) |  |  | 25 (≈ 75.4 µM) | 25 (≈ 75.4 µM) | 25 (≈ 75.4 µM) |  |
| CCn1cc(C(=O)O)c(=O)c2cc(F)c(N3CCNCC3)cc21 [NORFLOXACIN] | 50 (≈ 157 µM) | 100 (≈ 313 µM) |  | 10 (≈ 31.3 µM) |  |  | 10 (≈ 31.3 µM) | 10 (≈ 31.3 µM) | 10 (≈ 31.3 µM) |  |
| O=C(N[C@H](CO)[C@H](O)c1ccc([N+](=O)[O-])cc1)C(Cl)Cl [CHLORAMPHENICOL] | 50 (≈ 155 µM) | 50 (≈ 155 µM) |  | 50 (≈ 155 µM) |  |  | 50 (≈ 155 µM) | 50 (≈ 155 µM) | 50 (≈ 155 µM) |  |
| COc1ccc(N2N=C(c3ccc(F)cc3)CC2c2c(C)nn(-c3ccccc3)c2Oc2cccc(F)c2)cc1 (stereo not drawn) | 200 (≈ 373 µM) | 200 (≈ 373 µM) | 56 | 500 (≈ 932 µM) | 0.57 (≈ 1.06 µM) | > 1000 | 100 (≈ 186 µM) | 500 (≈ 932 µM) | 200 (≈ 373 µM) | 1000 (≈ 1860 µM) |
| Cc1nn(-c2ccccc2)c(Oc2ccccc2F)c1C1CC(c2ccc(F)cc2)=NN1c1ccc(Br)cc1 (stereo not drawn) | 500 (≈ 854 µM) | 200 (≈ 342 µM) | 94 | 200 (≈ 342 µM) | 0.088 (≈ 0.15 µM) | 1000 (≈ 1710 µM) | 250 (≈ 427 µM) | 100 (≈ 171 µM) | 500 (≈ 854 µM) | 250 (≈ 427 µM) |
| Cc1nn(-c2ccccc2)c(Oc2ccc(F)cc2)c1C1CC(c2ccc(F)cc2)=NN1c1ccc(F)cc1 (stereo not drawn) | 250 (≈ 477 µM) | 500 (≈ 953 µM) | 40 | 250 (≈ 477 µM) | 0.022 (≈ 0.0419 µM) | > 1000 | 100 (≈ 191 µM) | 500 (≈ 953 µM) | 200 (≈ 381 µM) | 200 (≈ 381 µM) |
| NYSTATIN |  |  |  |  |  | 100 |  |  |  | 100 |
| C=C[C@H]1CN2CC[C@H]1C[C@H]2[C@H](O)c1ccnc2ccc(OC)cc12 [QUININE] |  |  |  |  | 0.268 (≈ 0.826 µM) |  |  |  |  |  |
| COc1ccc(N2N=C(c3ccc(F)cc3)CC2c2c(C)nn(-c3ccccc3)c2Oc2cccc(C(F)(F)F)c2)cc1 (stereo not drawn) | 200 (≈ 341 µM) | 100 (≈ 170 µM) | 52 | 100 (≈ 170 µM) | 0.3 (≈ 0.511 µM) | 500 (≈ 852 µM) | 200 (≈ 341 µM) | 100 (≈ 170 µM) | 250 (≈ 426 µM) | 250 (≈ 426 µM) |
| Cc1nn(-c2ccccc2)c(Oc2cccc(F)c2)c1C1CC(c2ccc(F)cc2)=NN1c1ccc(Br)cc1 (stereo not drawn) | 250 (≈ 427 µM) | 250 (≈ 427 µM) | 56 | 200 (≈ 342 µM) | 0.06 (≈ 0.102 µM) | > 1000 | 500 (≈ 854 µM) | 500 (≈ 854 µM) | 125 (≈ 214 µM) | 250 (≈ 427 µM) |
| Cc1nn(-c2ccccc2)c(Oc2ccccc2F)c1C1CC(c2ccc(F)cc2)=NN1c1ccc(F)cc1 (stereo not drawn) | 250 (≈ 477 µM) | 500 (≈ 953 µM) | 10 | 250 (≈ 477 µM) | 0.025 (≈ 0.0477 µM) | 100 (≈ 191 µM) | 250 (≈ 477 µM) | 200 (≈ 381 µM) | 250 (≈ 477 µM) | 1000 (≈ 1910 µM) |
| Cc1nn(-c2ccccc2)c(Oc2cccc(C(F)(F)F)c2)c1C1CC(c2ccc(F)cc2)=NN1c1ccc(Br)cc1 (stereo not drawn) | 250 (≈ 393 µM) | 250 (≈ 393 µM) | 91 | 200 (≈ 315 µM) | 1.46 (≈ 2.3 µM) | 500 (≈ 787 µM) | 500 (≈ 787 µM) | 250 (≈ 393 µM) | 250 (≈ 393 µM) | 1000 (≈ 1570 µM) |
